Key:
Triticum aestivum [1] = experiment: Post-emergent herbicidal activity against Triticum vulgare var. Salamanca (wheat) assessed as dry biomass at 20 uM after 14 days relative to control; assay type: functional
Procedure, shortened: (§1)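 Plants were grown 18 days in a greenhouse, then sprayed with compound dissolved in MeOH with Tween 20 and maize oil. Controls were sprayed with distilled water containing the same MeOH, Tween 20 and maize oil. Dry biomass of all leaves was weighed 14 days after spraying, and differences from control were judged by Student's t-test (p < 0.05).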

Physalis ixocarpa [2] = experiment: Post-emergent herbicidal activity against Physalis ixocarpa assessed as dry biomass at 60 uM after 14 days relative to control; assay type: functional; procedure, shortened: as §1
Trifolium alexandrinum [3] = experiment: Post-emergent herbicidal activity against Trifolium alexandrinum assessed as dry biomass at 40 uM after 14 days relative to control; assay type: functional; procedure, shortened: as §1
Trifolium alexandrinum [4] = experiment: Post-emergent herbicidal activity against Trifolium alexandrinum assessed as dry biomass at 20 uM after 14 days relative to control; assay type: functional; procedure, shortened: as §1
Physalis ixocarpa [5] = experiment: Post-emergent herbicidal activity against Physalis ixocarpa assessed as dry biomass at 20 uM after 14 days relative to control; assay type: functional; procedure, shortened: as §1
Triticum aestivum [6] = experiment: Post-emergent herbicidal activity against Triticum vulgare var. Salamanca (wheat) assessed as dry biomass at 60 uM after 14 days relative to control; assay type: functional; procedure, shortened: as §1
Lolium multiflorum [7] = experiment: Post-emergent herbicidal activity against Lolium multiflorum (Italian ryegrass) assessed as dry biomass at 40 uM after 14 days relative to control; assay type: functional; procedure, shortened: as §1
Physalis ixocarpa [8] = experiment: Post-emergent herbicidal activity against Physalis ixocarpa assessed as dry biomass at 40 uM after 14 days relative to control; assay type: functional; procedure, shortened: as §1
Triticum aestivum [9] = experiment: Post-emergent herbicidal activity against Triticum vulgare var. Salamanca (wheat) assessed as dry biomass at 40 uM after 14 days relative to control; assay type: functional; procedure, shortened: as §1
Trifolium alexandrinum [10] = experiment: Post-emergent herbicidal activity against Trifolium alexandrinum assessed as dry biomass at 60 uM after 14 days relative to control; assay type: functional; procedure, shortened: as §1
Lolium multiflorum [11] = experiment: Post-emergent herbicidal activity against Lolium multiflorum (Italian ryegrass) assessed as dry biomass at 60 uM after 14 days relative to control; assay type: functional; procedure, shortened: as §1
Lolium multiflorum [12] = experiment: Post-emergent herbicidal activity against Lolium multiflorum (Italian ryegrass) assessed as dry biomass at 20 uM after 14 days relative to control; assay type: functional; procedure, shortened: as §1
[13] = Inhibition of mitochondrial complex 1 in Homo sapiens (human) T47D cells by Clark's electrode method; assay type: cell-based
Physalis ixocarpa [14] = experiment: Herbicidal activity against Physalis ixocarpa assessed as inhibition of seed respiration after 5 to 72 hr by Clark's electrode method; assay type: functional, organism-based
Procedure, shortened: (§2)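 Seeds imbibed in 10 mL water on filter paper in Petri dishes, with compound at 10–50 μM (dissolved in MeOH, final MeOH under 1%); controls received the same water and MeOH. O2 uptake was measured polarographically after 5, 24, 48 and 72 h of imbibition, and consumption rate was calculated. IC50 at 72 h was derived by probit/linear regression. Replicate experiments, means ± S.E.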

Lolium multiflorum [15] = experiment: Herbicidal activity against Lolium multiflorum (Italian ryegrass) assessed as inhibition of shoot elongation after 5 days; conditions: 120 h
Physalis ixocarpa [16] = experiment: Herbicidal activity against Physalis ixocarpa assessed as inhibition of shoot elongation after 5 days; conditions: 120 h
Physalis ixocarpa [17] = experiment: Herbicidal activity against Physalis ixocarpa assessed as inhibition of seed respiration after 72 hr by Clark's electrode method; assay type: functional, organism-based
Procedure, shortened: (§3)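 Seeds were imbibed in 10 mL water in Petri dishes with compound at 10–50 μM, as in the germination set-up. O2 uptake was measured after 5, 24, 48 and 72 h with an oxygen electrode, where O2-reduction current was converted to voltage. Consumption rate was calculated, with replicates as mean ± S.E. IC50 came from probit analysis.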

Triticum aestivum [18] = experiment: Herbicidal activity against Triticum vulgare var. Salamanca (wheat) assessed as inhibition of seed germination after 4 days; conditions: 96 h
Lolium multiflorum [19] = experiment: Herbicidal activity against Lolium multiflorum (Italian ryegrass) assessed as inhibition of root elongation after 5 days; conditions: 120 h
Triticum aestivum [20] = experiment: Herbicidal activity against Triticum vulgare var. Salamanca (wheat) assessed as inhibition of shoot elongation after 4 days; conditions: 96 h
Trifolium alexandrinum [21] = experiment: Herbicidal activity against Trifolium alexandrinum assessed as inhibition of root elongation after 5 days; conditions: 120 h
Lolium multiflorum [22] = experiment: Herbicidal activity against Lolium multiflorum (Italian ryegrass) assessed as inhibition of seed respiration after 72 hr by Clark's electrode method; assay type: functional, organism-based; procedure, shortened: as §3
Lolium multiflorum [23] = experiment: Herbicidal activity against Lolium multiflorum (Italian ryegrass) assessed as inhibition of seed respiration at 10 to 50 uM by Clark's electrode method; assay type: functional, organism-based; conditions: TDE = time-dependent effect; procedure, shortened: as §2
Physalis ixocarpa [24] = experiment: Herbicidal activity against Physalis ixocarpa assessed as inhibition of seed germination at 50 uM after 5 days; assay type: functional; conditions: 120 h
Procedure, shortened: (§4)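 Seeds were placed on filter paper in Petri dishes (20 seeds for T. vulgare) and wetted with deionized water or test solution. Compound was given in MeOH at under 1%, and controls held matching MeOH. Three replicate experiments were run. Germination was scored as 1 mm root extrusion, and root and shoot length were measured on all germinated seeds. Student's t-test was used, and IC50 values came from probit analysis.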

Trifolium alexandrinum [25] = experiment: Herbicidal activity against Trifolium alexandrinum assessed as inhibition of seed respiration at 10 to 50 uM by Clark's electrode method; assay type: functional, organism-based; conditions: TDE = time-dependent effect; procedure, shortened: as §2
Trifolium alexandrinum [26] = experiment: Herbicidal activity against Trifolium alexandrinum assessed as inhibition of seed respiration after 5 to 72 hr by Clark's electrode method; assay type: functional, organism-based; procedure, shortened: as §2
Triticum aestivum [27] = experiment: Herbicidal activity against Triticum vulgare var. Salamanca (wheat) assessed as inhibition of seed respiration after 5 to 72 hr by Clark's electrode method; assay type: functional, organism-based; procedure, shortened: as §2
Triticum aestivum [28] = experiment: Herbicidal activity against Triticum vulgare var. Salamanca (wheat) assessed as inhibition of root elongation after 4 days; conditions: 96 h
Lolium multiflorum [29] = experiment: Herbicidal activity against Lolium multiflorum (Italian ryegrass) assessed as inhibition of seed germination after 5 days; conditions: 120 h
Spinacia oleracea [30] = experiment: Inhibition of light reaction of photosynthesis in Spinacia oleracea (spinach) chloroplast; assay type: functional
Physalis ixocarpa [31] = experiment: Herbicidal activity against Physalis ixocarpa assessed as inhibition of seed respiration at 10 to 50 uM by Clark's electrode method; assay type: functional, organism-based; conditions: TDE = time-dependent effect; procedure, shortened: as §2
Trifolium alexandrinum [32] = experiment: Herbicidal activity against Trifolium alexandrinum assessed as inhibition of seed respiration after 72 hr by Clark's electrode method; assay type: functional, organism-based; procedure, shortened: as §3
Spinacia oleracea [33] = experiment: Inhibition of hill reaction in Spinacia oleracea (spinach) chloroplast; assay type: functional
Trifolium alexandrinum [34] = experiment: Herbicidal activity against Trifolium alexandrinum assessed as inhibition of shoot elongation after 5 days; conditions: 120 h
Lolium multiflorum [35] = experiment: Herbicidal activity against Lolium multiflorum (Italian ryegrass) assessed as inhibition of seed respiration after 5 to 72 hr by Clark's electrode method; assay type: functional, organism-based; procedure, shortened: as §2
Trifolium alexandrinum [36] = experiment: Herbicidal activity against Trifolium alexandrinum assessed as inhibition of seed germination after 5 days; conditions: 120 h
Lolium multiflorum [37] = experiment: Herbicidal activity against Lolium multiflorum (Italian ryegrass) assessed as inhibition of seed germination at 50 uM after 5 days; assay type: functional; conditions: 120 h; procedure, shortened: as §4
Triticum aestivum [38] = experiment: Herbicidal activity against Triticum vulgare var. Salamanca (wheat) assessed as inhibition of seed respiration at 10 to 50 uM by Clark's electrode method; assay type: functional, organism-based; conditions: TDE = time-dependent effect; procedure, shortened: as §2
Physalis ixocarpa [39] = experiment: Herbicidal activity against Physalis ixocarpa assessed as inhibition of root elongation after 5 days; conditions: 120 h
Physalis ixocarpa [40] = experiment: Herbicidal activity against Physalis ixocarpa assessed as inhibition of seed germination after 5 days; conditions: 120 h
Triticum aestivum [41] = experiment: Herbicidal activity against Triticum vulgare var. Salamanca (wheat) assessed as inhibition of seed respiration after 72 hr by Clark's electrode method; assay type: functional, organism-based; procedure, shortened: as §3

C[n+]1ccc(-c2cc[n+](C)cc2)cc1.[Cl-].[Cl-] [PARAQUAT DICHLORIDE]
Activity (Triticum aestivum [1]): 83%
Activity (Physalis ixocarpa [2]): 84%
Activity (Trifolium alexandrinum [3]): 59%
Activity (Trifolium alexandrinum [4]): 67%
Activity (Physalis ixocarpa [5]): 96%
Activity (Triticum aestivum [6]): 67%
Activity (Lolium multiflorum [7]): 54%
Activity (Physalis ixocarpa [8]): 100%
Activity (Triticum aestivum [9]): 67%
Activity (Trifolium alexandrinum [10]): 57%
Activity (Lolium multiflorum [11]): 32%
Activity (Lolium multiflorum [12]): 97%

CC(C)(O)[C@H]1CC[C@](C)([C@@H](O)CC[C@](C)(O)[C@H]2CC[C@H]3O[C@@H]([C@]4(C)CC[C@@H](Br)C(C)(C)O4)CC[C@]3(C)O2)O1 [THYRSIFEROL]
IC50 [13]: 3 µM

CCCCC[C@H]1CCCCCCCCCC(=O)O[C@H]2[C@H](O)[C@@H](CO)O[C@@H](O[C@H]3[C@H](O1)O[C@H](C)[C@H](O)[C@@H]3O)[C@@H]2O[C@@H]1O[C@@H](C)[C@H](OC(=O)[C@@H](C)CC)[C@@H](O[C@@H]2O[C@@H](C)[C@H](O)[C@@H](O)[C@H]2O)[C@H]1OC(=O)[C@@H](C)CC [TRICOLORIN A]
Activity (Triticum aestivum [1]): 82%
inhibition (Physalis ixocarpa [14]): Dose-dependent effect
Activity (Physalis ixocarpa [2]): 78%
IC50 (Lolium multiflorum [15]): 12.3 µM
IC50 (Physalis ixocarpa [16]): 12.7 µM
IC50 (Physalis ixocarpa [17]): 11.7 µM
IC50 (Triticum aestivum [18]): 25.7 µM
IC50 (Lolium multiflorum [19]): 15.3 µM
IC50 (Triticum aestivum [20]): 8.5 µM
IC50 (Trifolium alexandrinum [21]): 18 µM
IC50 (Lolium multiflorum [22]): 8 µM
Activity (Trifolium alexandrinum [3]): 83%
Activity (Trifolium alexandrinum [4]): 87%
inhibition (Lolium multiflorum [23]): tde
inhibition at 50 µM (Physalis ixocarpa [24]): 100%
Activity (Physalis ixocarpa [5]): 104%
inhibition (Trifolium alexandrinum [25]): tde
Activity (Triticum aestivum [6]): 67%
inhibition (Trifolium alexandrinum [26]): Dose-dependent effect
Activity (Lolium multiflorum [7]): 53%
Activity (Physalis ixocarpa [8]): 84%
inhibition (Triticum aestivum [27]): Dose-dependent effect
IC50 (Triticum aestivum [28]): 24.1 µM
IC50 (Lolium multiflorum [29]): 16.1 µM
UC50 (Spinacia oleracea [30]): 0.33 µM
inhibition (Physalis ixocarpa [31]): tde
IC50 (Trifolium alexandrinum [32]): 22.6 µM
Activity (Triticum aestivum [9]): 78%
IC50 (Spinacia oleracea [33]): 5 µM
IC50 (Trifolium alexandrinum [34]): 12.7 µM
Activity (Trifolium alexandrinum [10]): 63%
inhibition (Lolium multiflorum [35]): Dose-dependent effect
IC50 (Trifolium alexandrinum [36]): 16 µM
inhibition at 50 µM (Lolium multiflorum [37]): 100%
inhibition (Triticum aestivum [38]): tde
IC50 (Physalis ixocarpa [39]): 13.8 µM
IC50 (Physalis ixocarpa [40]): 13.8 µM
Activity (Lolium multiflorum [11]): 38%
Activity (Lolium multiflorum [12]): 91%
IC50 (Triticum aestivum [41]): 25.7 µM

— ChEMBL document CHEMBL3046181 (Molecules, 2013)
